Assay results taken from ChEMBL document CHEMBL3397043, “Synthesis, anticandidal activity of N(3)-(4-methoxyfumaroyl)-(S)-2,3-diaminopropanoic amide derivatives--novel inhibitors of glucosamine-6-phosphate synthase” (Eur J Med Chem, 2015).

Assays:
Candida parapsilosis = assay: Antimicrobial activity against Candida parapsilosis DSM 5784 assessed as growth inhibition serial 2-fold dilution microtitre plate method; assay type: functional; conditions: Lodderomyces parapsilosis
Procedure, shortened: (§1)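 MIC by serial 2-fold broth dilution in microtitre plates. Medium was YNB with ammonium sulfate as nitrogen source, pH 5.0. Growth was compared with control cultures and read on a microplate reader.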

Escherichia coli = assay: Antimicrobial activity against Escherichia coli PCM 2560 assessed as growth inhibition serial 2-fold dilution microtitre plate method; assay type: functional
Procedure, shortened: (§2)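 Bacterial MIC in Mueller Hinton Broth 2 (acid casein hydrolysate, beef extract, starch), pH 7.3. Growth was compared with control cultures and read on a microplate reader.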

Nakaseomyces glabratus = assay: Antimicrobial activity against Candida glabrata DSM 11226 assessed as growth inhibition serial 2-fold dilution microtitre plate method; assay type: functional; procedure, shortened: as §1
Staphylococcus aureus = assay: Antimicrobial activity against Staphylococcus aureus ATCC 29213 assessed as growth inhibition serial 2-fold dilution microtitre plate method; assay type: functional; procedure, shortened: as §2
Candida albicans = assay: Antimicrobial activity against Candida albicans ATCC 10231 assessed as growth inhibition serial 2-fold dilution microtitre plate method; assay type: functional; procedure, shortened: as §1
[1] = Binding affinity to immobilized artificial membrane PC DD2 (unknown origin) by UV/Vis detector model
Procedure, shortened: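 HPLC on an IAM PC DD2 column (3 cm × 4.6 mm, 300 Å pores). Mobile phase 0.1 M phosphate buffer pH 7.2 at 1 mL/min, UV detection at 254 nm. Dead time t0 taken from citric acid retention. Capacity factor k'IAM = (tr − t0)/t0, reported as log k'IAM.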

Bacillus subtilis = assay: Antimicrobial activity against Bacillus subtilis ATCC 9372 assessed as growth inhibition serial 2-fold dilution microtitre plate method; assay type: functional; procedure, shortened: as §2
[2] = Inhibition of Candida albicans glucosamine-6-phosphate synthase assessed as glucosamine-6-phosphate by Elson-Morgan method
Procedure, shortened: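 Enzyme source: cell-free extract of C. albicans GlcN-6-P synthase overproduced in E. coli. Incubated 37 °C for 30 min, stopped by 100 °C for 1 min. GlcN-6-P measured by modified Elson-Morgan. IC50 is the concentration giving 50% inhibition.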

Pseudomonas aeruginosa = assay: Antimicrobial activity against Pseudomonas aeruginosa ATCC 2756 assessed as growth inhibition serial 2-fold dilution microtitre plate method; assay type: functional; procedure, shortened: as §2
[3] = tested on: Staphylococcus epidermidis; assay: Antimicrobial activity against Staphylococcus epidermidis PCM 2118 assessed as growth inhibition serial 2-fold dilution microtitre plate method; assay type: functional; procedure, shortened: as §2

Row | Structure (SMILES) | MIC (Candida parapsilosis) | MIC (Escherichia coli) | MIC (Nakaseomyces glabratus) | MIC (Staphylococcus aureus) | MIC (Candida albicans) | log K [1] | MIC (Bacillus subtilis) | IC50 [2] | MIC (Pseudomonas aeruginosa) | MIC [3]
1 | COC(=O)/C=C/C(=O)NC[C@H](N)C(=O)O | > 2000 µg/mL | > 2000 µg/mL | > 2000 µg/mL | > 2000 µg/mL | > 2000 µg/mL | -0.812 | > 2000 µg/mL | 4.03 µM | > 2000 µg/mL | > 2000 µg/mL
2 | COC(=O)/C=C/C(=O)NC[C@H](N)C(N)=O.Cl | > 1020 µg/mL | > 1020 µg/mL | > 1020 µg/mL | > 1020 µg/mL | 4 µg/mL | -0.362 | > 1020 µg/mL | 80.7 µM | > 1020 µg/mL | > 1020 µg/mL
3 | COC(=O)/C=C/C(=O)NC[C@H](N)C(=O)N(C)C.Cl | > 1020 µg/mL | > 1020 µg/mL | > 1020 µg/mL | > 1020 µg/mL | 512 µg/mL | 0.118 | > 1020 µg/mL | 2890 µM | > 1020 µg/mL | > 1020 µg/mL
4 | CNC(=O)[C@@H](N)CNC(=O)/C=C/C(=O)OC.Cl | > 1020 µg/mL | > 1020 µg/mL | > 1020 µg/mL | > 1020 µg/mL | 32 µg/mL | -0.193 | > 1020 µg/mL | 127 µM | > 1020 µg/mL | > 1020 µg/mL
